# hERG protect = hERG rescue from dofetilide block, primary screen, cell-based, CHO-hERG, FluxOR thallium flux, dofetilide IC70 | Voltage-gated inwardly rectifying potassium channel KCNH2 (Homo sapiens), Q12809 | actives 0.51% (n = 310,000) | dofetilide IC70 present | activation (rescue from dofetilide block), less the hit threshold, % at 10 µM;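 active = activation above the mean of controls blocked by dofetilide plus 5 SD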;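 also: thallium influx through hERG after potassium depolarization seen as dye fluorescence rise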
# KCNK9 inh = KCNK9 potassium channel inhibitors, primary screen, HEK293 cells, thallium flux. Potassium channel subfamily K member 9 (Homo sapiens), Q9NPC2. FluxOR thallium flux fluorescence; active compounds read low. B-score at 10 µM. actives 1.2% (n = 310,000). AID 488922, 2010;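 active = ratio B-score over 3 SD below the library mean, with starting fluorescence within 5 SD of its mean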;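 also: negative B-score means less thallium flux so channel inhibition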
# KCNK3 block = human KCNK3 channel inhibitors, primary screen, CHO cells, FluxOR thallium flux, B-score | FluxOR fluorescence; active compounds read low | AID 602410, 2012 | actives 0.84% (n = 340,000) | B-score at 10 µM;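 active = B-score under library mean minus 4 SD, starting fluorescence ratio at most library mean plus 5 SD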;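 also: more negative B-score means stronger inhibition of thallium flux through KCNK3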
# Kir21 block = inhibitors of mouse Kir2.1 inward-rectifier potassium channel; HEK293-Kir2.1, FluxOR thallium flux fluorescence; active compounds read low; B-score at 10 µM; actives 0.85% (n = 310,000); AID 1672, 2009;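 active = fluorescence ratio B-score at or below minus 3 SD of library scores, with starting-brightness B-score within 2 SD, cut at about -4.2 in these data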;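 also: channel flux triggered by added potassium and thallium sulfate stimulus; B-score of peak minus minimum fluorescence over baseline after thallium stimulus; more negative B-score means stronger Kir2.1 block with less thallium influx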
# KCNQ1 pot = potentiators or activators of KCNQ1 channel, primary screen, cell-based, thallium flux, high-throughput; CHO-K1 KCNQ1, thallium flux FluxOR fluorescence; active compounds read high; B-score at 10 µM; actives 0.35% (n = 310,000); AID 2648, 2010;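 active = fluorescence ratio B-score, a plate-corrected score, at least three library SD, with initial intensity B-score within 5 SD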
# Target sequence (P51787 whole entry, looked up): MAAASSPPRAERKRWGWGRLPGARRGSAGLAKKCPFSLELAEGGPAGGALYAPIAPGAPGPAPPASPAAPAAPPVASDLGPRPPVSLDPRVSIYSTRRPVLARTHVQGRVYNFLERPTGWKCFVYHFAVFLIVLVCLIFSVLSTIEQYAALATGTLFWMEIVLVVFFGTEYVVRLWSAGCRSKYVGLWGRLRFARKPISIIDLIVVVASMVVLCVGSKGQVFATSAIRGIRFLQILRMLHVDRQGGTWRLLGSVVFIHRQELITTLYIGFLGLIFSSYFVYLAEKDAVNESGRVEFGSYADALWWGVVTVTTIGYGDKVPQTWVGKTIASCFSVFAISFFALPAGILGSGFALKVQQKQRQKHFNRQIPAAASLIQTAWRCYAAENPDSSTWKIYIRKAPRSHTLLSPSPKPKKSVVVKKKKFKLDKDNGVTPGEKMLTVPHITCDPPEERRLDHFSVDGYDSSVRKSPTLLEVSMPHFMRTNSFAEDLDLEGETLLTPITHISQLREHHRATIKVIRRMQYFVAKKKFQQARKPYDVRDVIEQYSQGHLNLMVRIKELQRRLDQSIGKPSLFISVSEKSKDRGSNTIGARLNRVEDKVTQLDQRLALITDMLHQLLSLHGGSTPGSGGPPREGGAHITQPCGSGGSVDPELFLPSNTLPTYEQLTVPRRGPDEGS
#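 System: Stable KCNQ1 CHO-K1 line | Incubation: 90 min dye loading and 20 min compound exposure, both at room temperature | Measure: Ratio B score | Medium: Assay buffer for compound exposure, DMSO matched across wells | Compound dosing: Single-concentration screen | Probe or stimulus: K+/Tl+ depolarizing stimulus | Measured by: Kinetic FluxOR fluorescence, 10 s baseline plus 110 s post-stimulus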
# KCNQ1 block = inhibitors of human KCNQ1 channel, primary screen, cell-based, thallium flux, high-throughput. Potassium voltage-gated channel subfamily KQT member 1 (Homo sapiens), P51787. CHO-K1 KCNQ1, FluxOR thallium flux fluorescence; active compounds read high. B-score at 10 µM. actives 1.3% (n = 310,000);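 active = compounds whose thallium flux B-score, printed positive for inhibition, exceeds three library SD while starting fluorescence stays within three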;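 also: channel opened by potassium depolarization with thallium stimulus after 20 min compound exposure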
# KCNK3 confirm = retest of human KCNK3 channel inhibitors, confirmation, CHO cells, FluxOR thallium flux, triplicate. shares compounds with KCNK3 block. FluxOR fluorescence; 0% buffer, 100% carvedilol maximal block. ratio percent of control, % at 10 µM. actives 99% (n = 2,400);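 active = ratio percent of control, averaged over triplicates, above buffer control mean plus 5 SD, cut at about 64% in these data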;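 also: ratio is the fluorescence rise from min to max over baseline after thallium stimulus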
# KCNK3 uninduced = thallium flux inhibition in non-induced cells, primary screen, counter-screen for KCNK3 inhibitor project, cell-based, non-induced KCNK3 line, FluxOR thallium, triplicate; non-induced KCNK3 parental cells; active compounds read low; shares compounds with KCNK3 block; thallium flux ratio (lower = more inhibition) at 10 µM; actives 40% (n = 2,400);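 active = thallium flux ratio, averaged over three wells, more than 5 SD below the buffer control mean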;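 also: host cells are CHO cells without KCNK3 induction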
# Hits are given with their value; i = inactive; nt = no result shown. An excerpt weighted towards active compounds, which were near 3.7% of everything screened.
SMILES,hERG protect,KCNK9 inh,KCNK3 block,Kir21 block,KCNQ1 pot,KCNQ1 block,KCNK3 confirm,KCNK3 uninduced
CCOC(=O)c1sc(NC(=O)C(CC)OC(=O)C(CC(C)C)NC(=O)c2ccccc2)nc1C (stereo not given),i,i,-11,i,i,i,108,i
Cc1ccc(NC(=O)c2ccc(Cl)c(S(=O)(=O)N3CCc4ccccc43)c2)nc1,nt,nt,-11.5,nt,nt,nt,144.3,0.133
CCC(C(=O)O/N=C(\N)c1ccc(Cl)cc1)c1ccccc1 (stereo not given),i,-6.6,-10,i,i,i,108,i
O=C/C(=C\Nc1ccccn1)c1nc2ccccc2o1,i,i,i,i,i,i,nt,nt
COCCCC1CCN(C(=O)C2CCC(=O)N(CC3CCCCC3)C2)CC1 (stereo not given),i,i,i,i,i,i,nt,nt
COc1ccc(N(CC(=O)NCCSCc2ccco2)S(=O)(=O)c2ccccc2)cc1Cl,i,i,-10,i,i,i,106,i
O=C(Nc1nc(-c2ccccc2)cs1)C1c2ccccc2Oc2ccccc21,i,-7.2,-8.8,i,i,i,119,i
CCOc1ccc2[nH]c(=O)c(CN(Cc3ccco3)Cc3nnnn3Cc3ccccc3)cc2c1,i,i,i,i,i,i,nt,nt
CCCCn1c(=O)[nH]c2nc3cc(N)ccc3nc2c1=O,nt,nt,i,nt,nt,nt,nt,nt
CCOC(=O)C(=N/O)/C(C)=N/NC(=O)C(=O)Nc1ccc(Cl)cc1,i,i,-11,i,i,9,120,i
COc1ccc(CCNC(=O)CSc2nncs2)cc1,i,i,i,i,i,i,nt,nt
COC(=O)c1c(NS(=O)(=O)c2ccc(C)cc2)sc2c1CCC(C)C2 (stereo not given),nt,nt,i,nt,nt,nt,nt,nt
CSCC[C@H](NC(=O)[C@H](Cc1ccccc1)n1c(=O)[nH]c2ccccc2c1=O)C(=O)N[C@@H](Cc1ccccc1)C(=O)O,i,i,i,i,i,i,nt,nt
CCOc1ccc2nc(SCC(=O)N3CCCc4ccccc43)sc2c1,i,i,i,i,i,i,nt,nt
CCCCCCSc1cccc(-c2nc3ccc(Cl)cn3c2NCCCC)c1,nt,nt,i,nt,nt,nt,nt,nt
CCOC(=O)c1cc(-c2ccco2)nc2c1c(C)nn2-c1ccccc1,i,i,-9.4,i,i,i,93,i
Cc1cccc(NC(=S)N(Cc2ccco2)C(C)c2cccs2)c1 (stereo not given),i,i,-9.71,i,i,i,94.0,i
CCOC(=O)c1oc2cccc(OCC(O)CNC(C)C)c2c1C (stereo not given),i,i,i,i,i,i,nt,nt
O=C(Nc1ccc(Cl)cc1)Nc1ccccc1CC[N+](=O)[O-],i,i,-10.6,i,i,8,82.0,i
O=C(/C=C/c1ccccc1)NC1CCSC1=O (stereo not given),i,i,i,i,i,i,nt,nt
COc1ccccc1NC(=O)C(C)OC(=O)CCCc1c[nH]c2ccccc12 (stereo not given),i,-7.2,-10,i,i,i,104,i
CCOc1ccccc1C(=O)NCC(=O)Nc1ncccc1C,i,i,i,i,i,i,nt,nt
COc1ccc2cc3cc(C(=O)N4CCN(c5ccccn5)CC4)oc3nc2c1,i,i,i,i,i,i,nt,nt
COc1ccc(CNC(=S)Nc2ccccc2)cc1,i,i,i,i,i,i,nt,nt
Cc1ccc(S(=O)(=O)N2CCN(c3ncnc4scc(-c5ccccc5)c34)CC2)cc1,nt,nt,i,nt,nt,nt,nt,nt
SMILES,hERG protect,KCNK9 inh,KCNK3 block,Kir21 block,KCNQ1 pot,KCNQ1 block,KCNK3 confirm,KCNK3 uninduced
CN(c1ccccc1)S(=O)(=O)c1ccc(NC(=O)c2nc(S(C)(=O)=O)ncc2Cl)cc1,i,i,-9,-4.5,i,i,106,0.15
O=C(OCc1nc(-c2ccccc2)oc1COC(=O)c1ccco1)c1ccco1,i,i,-9.1,i,i,i,102,i
Oc1ccc(/C=N/N(c2ccccc2)c2ccccc2)c(O)c1O,i,i,i,i,i,i,nt,nt
O=C(CCNS(=O)(=O)c1ccccc1F)NC1CCCCCC1,nt,nt,i,nt,nt,nt,nt,nt
CC1CCCC(C)N1/N=C/c1cc(Br)cc(Br)c1O (stereo not given),i,i,i,i,i,i,nt,nt
Cc1ccc2c(CC(=O)N3CCN(S(=O)(=O)c4ccccc4)CC3)coc2c1,nt,nt,i,nt,nt,nt,nt,nt
CCOC(=O)[C@H]1[C@H]2COc3ccc(Br)cc3[C@@H]2N2C(=O)N(c3ccccc3)C(=O)[C@@]12C,nt,nt,i,nt,nt,nt,nt,nt
COCCN(CCOC)c1nc(-c2ccc(Cl)cc2)nc2ccccc12,i,-7.6,-9.2,i,i,i,128,i
Cc1ccccc1NC(=O)COC(=O)CCC(=O)c1cccs1,nt,nt,i,nt,nt,nt,nt,nt
COC(=O)C1CCN(C(=O)COC(=O)c2cc(-c3ccccc3)nc3ccc(OC)cc23)CC1,nt,nt,-12,nt,nt,nt,105,i
Cc1sc(NC(=O)c2ccco2)nc1-c1ccc2c(c1)CC(C)N2C(=O)C1CC1 (stereo not given),i,i,-9.4,i,i,6,101,i
c1ccc(N2CCN(CC3CCCCC3)CC2)cc1,i,i,i,i,i,i,nt,nt
Cc1ccc(NC(=O)c2ccc3ccccc3n2)nc1,i,i,i,i,i,i,nt,nt
Cc1c(CCOC(=O)C23CC4CC(CC(C)(C4)C2)C3)sc[n+]1CC(=O)c1ccccc1,i,i,i,i,i,i,nt,nt
Cc1cc(C(=O)COC(=O)c2ccccc2O)c(C)n1Cc1cccs1,i,i,i,i,i,i,nt,nt
CC1CC2(CCCCC2)Nc2c1ccc1ccccc21 (stereo not given),i,i,i,i,i,i,nt,nt
S=c1[nH]nc(-c2ccc(Br)cc2)n1-c1ccc(Br)cc1,i,i,-11,i,i,i,75,i
O=C(Nc1ccccc1)c1sccc1Oc1ccc([N+](=O)[O-])cc1F,i,i,-9,i,i,i,113,i
Cn1c(CSc2ccccc2)c(C#N)c2ccccc21,i,i,-10.9,i,i,i,105.0,0.159
